Experiments:
[1] = biological target: Serine/threonine-protein kinase MARK1 (Homo sapiens) (UniProt Q9P0L2); test: Competitive binding affinity to MARK1 (unknown origin) at 10 uM in presence of ATP relative to control
Procedure, shortened: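 In vitro ATP-site competition binding assay, part of profiling against a diverse panel of 128 kinases. Each compound was tested at a single concentration of 10 µM. Kinome selectivity was summarized as S15 selectivity scores.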

[2] = species: Homo sapiens; test: Competitive binding affinity to EGFR L747 to E749 deletion mutant, A750P mutant (unknown origin) at 10 uM in presence of ATP relative to control
[3] = biological target: T1, cAMP-dependent protein kinase catalytic subunit PRKX (Homo sapiens) (UniProt P51817); test: Competitive binding affinity to PRKX (unknown origin) at 10 uM in presence of ATP relative to control
T1 sequence (whole entry): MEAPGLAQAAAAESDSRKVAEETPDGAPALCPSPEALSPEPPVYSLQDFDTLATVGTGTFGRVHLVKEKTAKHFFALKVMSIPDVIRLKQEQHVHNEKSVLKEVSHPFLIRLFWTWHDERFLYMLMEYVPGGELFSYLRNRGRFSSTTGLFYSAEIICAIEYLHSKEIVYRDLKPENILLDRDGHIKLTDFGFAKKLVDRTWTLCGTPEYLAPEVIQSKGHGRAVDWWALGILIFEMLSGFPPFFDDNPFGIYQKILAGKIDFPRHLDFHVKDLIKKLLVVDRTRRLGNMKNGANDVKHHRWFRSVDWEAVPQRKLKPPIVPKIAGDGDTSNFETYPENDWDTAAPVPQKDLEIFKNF

[4] = biological target: T2, Serine/threonine-protein kinase 17B (Homo sapiens) (UniProt O94768); test: Competitive binding affinity to DRAK2 (unknown origin) at 10 uM in presence of ATP relative to control
T2 sequence (whole entry): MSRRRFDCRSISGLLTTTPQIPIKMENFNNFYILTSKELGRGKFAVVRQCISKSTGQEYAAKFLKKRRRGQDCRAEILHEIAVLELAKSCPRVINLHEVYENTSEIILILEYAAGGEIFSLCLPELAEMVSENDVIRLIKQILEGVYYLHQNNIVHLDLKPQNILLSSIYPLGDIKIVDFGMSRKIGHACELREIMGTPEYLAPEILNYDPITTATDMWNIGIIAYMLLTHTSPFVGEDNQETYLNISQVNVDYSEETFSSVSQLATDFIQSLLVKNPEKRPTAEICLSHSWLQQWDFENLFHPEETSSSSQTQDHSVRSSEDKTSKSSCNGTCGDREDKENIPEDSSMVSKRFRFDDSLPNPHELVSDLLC

[5] = test system: Phosphatidylinositol 4,5-bisphosphate 3-kinase catalytic subunit alpha isoform (Homo sapiens), P42336 [E545K]; test: Competitive binding affinity to PIK3CA E545K mutant (unknown origin) at 10 uM in presence of ATP relative to control
[6] = biological target: T3, Myosin-IIIb (Homo sapiens) (UniProt Q8WXR4); test: Competitive binding affinity to MYO3B (unknown origin) at 10 uM in presence of ATP relative to control
T3 sequence (whole entry): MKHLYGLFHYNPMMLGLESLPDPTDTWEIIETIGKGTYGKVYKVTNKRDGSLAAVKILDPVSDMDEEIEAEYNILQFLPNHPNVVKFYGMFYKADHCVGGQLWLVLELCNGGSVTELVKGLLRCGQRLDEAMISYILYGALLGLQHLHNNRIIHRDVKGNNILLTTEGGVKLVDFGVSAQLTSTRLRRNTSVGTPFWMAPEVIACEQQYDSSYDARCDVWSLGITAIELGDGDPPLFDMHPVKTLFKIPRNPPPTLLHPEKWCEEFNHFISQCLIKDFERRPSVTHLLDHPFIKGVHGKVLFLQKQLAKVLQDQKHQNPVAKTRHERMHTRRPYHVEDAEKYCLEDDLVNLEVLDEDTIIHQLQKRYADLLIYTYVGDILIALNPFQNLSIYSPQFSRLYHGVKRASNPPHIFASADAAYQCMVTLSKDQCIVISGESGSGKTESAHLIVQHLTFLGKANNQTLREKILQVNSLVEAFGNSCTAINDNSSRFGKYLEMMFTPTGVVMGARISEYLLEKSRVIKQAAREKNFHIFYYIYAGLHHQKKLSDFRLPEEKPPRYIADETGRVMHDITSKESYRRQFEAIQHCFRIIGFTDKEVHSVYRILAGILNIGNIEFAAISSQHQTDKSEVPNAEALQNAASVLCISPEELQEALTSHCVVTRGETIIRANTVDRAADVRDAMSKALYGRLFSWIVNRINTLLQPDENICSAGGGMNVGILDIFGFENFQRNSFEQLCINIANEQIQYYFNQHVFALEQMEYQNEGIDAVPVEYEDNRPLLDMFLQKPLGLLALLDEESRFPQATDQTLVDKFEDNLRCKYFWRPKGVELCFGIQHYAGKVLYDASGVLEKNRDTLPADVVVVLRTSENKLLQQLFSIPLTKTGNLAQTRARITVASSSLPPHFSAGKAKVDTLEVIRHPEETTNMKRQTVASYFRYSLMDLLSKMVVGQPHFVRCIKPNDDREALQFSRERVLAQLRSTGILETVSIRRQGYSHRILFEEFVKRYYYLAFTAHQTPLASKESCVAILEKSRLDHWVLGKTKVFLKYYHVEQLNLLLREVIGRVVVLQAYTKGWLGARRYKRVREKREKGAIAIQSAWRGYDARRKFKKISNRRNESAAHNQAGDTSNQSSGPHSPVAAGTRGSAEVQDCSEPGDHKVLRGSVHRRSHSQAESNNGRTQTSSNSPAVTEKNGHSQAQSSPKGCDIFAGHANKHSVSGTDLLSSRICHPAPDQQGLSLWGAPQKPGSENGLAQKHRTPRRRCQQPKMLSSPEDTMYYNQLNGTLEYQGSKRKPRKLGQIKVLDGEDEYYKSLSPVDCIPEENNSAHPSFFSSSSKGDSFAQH

Phosphatidylinositol 4,5-bisphosphate 3-kinase catalytic subunit alpha isoform (Homo sapiens), P42336 [E545K], sequence (P42336 whole entry E545K, canonical isoform): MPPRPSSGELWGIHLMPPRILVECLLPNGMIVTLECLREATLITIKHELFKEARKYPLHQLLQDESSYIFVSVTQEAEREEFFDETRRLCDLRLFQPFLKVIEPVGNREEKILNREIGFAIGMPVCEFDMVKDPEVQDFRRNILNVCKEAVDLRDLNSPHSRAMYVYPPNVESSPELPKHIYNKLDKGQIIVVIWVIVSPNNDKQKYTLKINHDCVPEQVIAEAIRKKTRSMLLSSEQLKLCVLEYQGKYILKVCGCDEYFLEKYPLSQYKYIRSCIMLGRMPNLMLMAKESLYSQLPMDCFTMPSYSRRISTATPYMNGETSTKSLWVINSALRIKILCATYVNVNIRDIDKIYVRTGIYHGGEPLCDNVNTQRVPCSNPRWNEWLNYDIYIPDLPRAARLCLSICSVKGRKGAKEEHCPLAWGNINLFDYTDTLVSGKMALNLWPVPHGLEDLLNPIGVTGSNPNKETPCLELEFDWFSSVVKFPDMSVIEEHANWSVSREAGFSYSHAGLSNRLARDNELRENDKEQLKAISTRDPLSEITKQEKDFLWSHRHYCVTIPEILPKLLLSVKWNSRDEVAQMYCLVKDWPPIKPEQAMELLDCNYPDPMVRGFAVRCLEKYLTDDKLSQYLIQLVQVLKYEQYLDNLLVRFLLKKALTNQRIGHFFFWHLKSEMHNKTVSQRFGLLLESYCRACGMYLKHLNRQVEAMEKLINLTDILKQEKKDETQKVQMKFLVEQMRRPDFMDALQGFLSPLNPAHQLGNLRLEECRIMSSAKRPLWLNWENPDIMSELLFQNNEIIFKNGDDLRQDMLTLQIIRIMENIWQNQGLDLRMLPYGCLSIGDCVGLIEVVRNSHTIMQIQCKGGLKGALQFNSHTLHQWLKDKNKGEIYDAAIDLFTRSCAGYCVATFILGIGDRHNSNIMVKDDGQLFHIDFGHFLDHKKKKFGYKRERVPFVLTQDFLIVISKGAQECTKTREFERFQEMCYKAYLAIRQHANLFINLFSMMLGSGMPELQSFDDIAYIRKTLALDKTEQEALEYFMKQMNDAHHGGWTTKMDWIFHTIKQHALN
Serine/threonine-protein kinase MARK1 (Homo sapiens), sequence (Q9P0L2 whole entry, looked up): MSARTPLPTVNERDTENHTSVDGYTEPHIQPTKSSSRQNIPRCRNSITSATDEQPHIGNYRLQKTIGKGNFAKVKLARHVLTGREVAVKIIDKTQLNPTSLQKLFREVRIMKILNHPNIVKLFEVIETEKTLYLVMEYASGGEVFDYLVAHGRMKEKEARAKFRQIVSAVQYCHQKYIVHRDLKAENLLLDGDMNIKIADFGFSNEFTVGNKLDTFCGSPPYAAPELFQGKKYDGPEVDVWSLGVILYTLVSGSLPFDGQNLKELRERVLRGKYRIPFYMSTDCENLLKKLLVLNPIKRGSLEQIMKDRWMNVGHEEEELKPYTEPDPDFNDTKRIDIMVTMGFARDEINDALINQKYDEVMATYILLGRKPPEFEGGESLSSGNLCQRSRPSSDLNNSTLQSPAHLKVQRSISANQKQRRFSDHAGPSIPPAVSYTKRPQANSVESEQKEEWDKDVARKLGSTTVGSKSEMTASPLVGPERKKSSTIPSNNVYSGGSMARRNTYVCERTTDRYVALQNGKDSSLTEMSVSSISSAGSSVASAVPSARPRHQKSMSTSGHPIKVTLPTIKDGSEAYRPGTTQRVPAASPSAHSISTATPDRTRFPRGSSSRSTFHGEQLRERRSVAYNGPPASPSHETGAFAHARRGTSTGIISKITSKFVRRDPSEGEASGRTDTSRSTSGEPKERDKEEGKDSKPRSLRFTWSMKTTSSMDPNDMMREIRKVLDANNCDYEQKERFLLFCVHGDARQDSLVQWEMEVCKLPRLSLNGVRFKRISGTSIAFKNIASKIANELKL

Row | inhibition [1] [%] | inhibition [2] [%] | inhibition [3] [%] | inhibition [4] [%] | inhibition [5] [%] | inhibition [6] [%] | Structure (SMILES)
1 | 66 | < 50 | < 50 | – | – | – | O[C@H]1CC[C@H](Nc2nccc(-c3n[nH]c4ccccc34)n2)CC1
2 | < 50 | < 50 | < 50 | < 50 | < 50 | < 50 | O[C@H]1CC[C@H](Nc2nccc(-n3ccc4ccccc43)n2)CC1
3 | < 50 | < 50 | < 50 | 86 | 88 | < 50 | O[C@H]1CC[C@H](Nc2nccc(-n3nnc4ccccc43)n2)CC1
4 | < 50 | < 50 | < 50 | 91 | 82 | < 50 | O[C@H]1CC[C@H](Nc2nccc(-n3ncc4ccccc43)n2)CC1
